# Data published in ChEMBL document CHEMBL4513216, “Probing the Open Global Health Chemical Diversity Library for Multistage-Active Starting Points for Next-Generation Antimalarials” (ACS Infect Dis, 2020).
# Assay: Toxicity liver stage against HepG2, at 10uM
# Assay type: cell-based
# Set-up: test concentration 10 uM, cell line HepG2-A16-CD81EGFP
# Conditions: human, HepG2-A16-CD81EGFP cells; read-out: INHIBITION
# Procedure, shortened: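 Uninfected HepG2-A16-CD81EGFP cells, 3 × 10^3 per well, 1536-well, plated on prespotted compound at 10 μM final, parasite-free screening media added to match infected plates; puromycin 10 μM positive, DMSO 0.5% negative; run in parallel with 48 h PbLuc assay at 37 °C, 5% CO2; viability by CellTiter-Glo luminescence, normalized to controls.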
row,SMILES,cytotoxicity at 10 µM [%]
1,CC(C)(C)c1coc([C@@H]2COCCN2CC2CC2)n1,-10.1
2,CN(C)CCNCC1CCOC(C)(C)C1 (stereo not given),-9.35
3,O=C1CN(C(=O)C2CCCCC2)CC(O)CN1Cc1ccco1 (stereo not given),-2.67
4,O=C(NCCc1c[nH]cn1)c1n[nH]c2c1CCC2,1.67
5,COc1ccc(-n2ncc3c2NC(=O)CSC3CC(C)C)cc1 (stereo not given),-0.418
6,O=C(C1=NN(Cc2ccccc2)c2ccccc2S1(=O)=O)N1CCCC1,-4.65
7,O=C(NCc1ccc(F)cc1)NCC(O)(c1cccs1)C1CC1 (stereo not given),-1.13
8,CS(=O)(=O)N1CCN(c2cnnc(N3CCCC3)c2)CC1,2.24
9,Cc1csc(CN2CC[C@H]3C[C@@H](c4nc(C)no4)O[C@@H]3C2)n1,3.8
10,Cc1oncc1C(=O)N1CCCc2c(C#N)nn(C)c2C1,-134
11,O=C(NCc1ccc(F)cc1)C1CCCN(c2ccc3nncn3n2)C1 (stereo not given),-4.46
12,COc1ccc(C(=O)NCC(c2cccn2C)N2CCCC2)c(OC)c1 (stereo not given),1.31
13,CC(C)n1[nH]c(=O)c2c1NC(=O)CC2c1cccc(OC(F)F)c1 (stereo not given),16
14,CO[C@@H]1CC[C@H]2[C@H]1OCCN2C(=O)c1ccc(C)o1,3.68
15,Cc1nn(C)c2c(=O)n(Cc3ccc(F)cc3)nnc12,3.41
16,Cc1cc(C)cc(N2CC(c3nnc(N)s3)CC2=O)c1 (stereo not given),4.29
17,CC1CCN(C(=O)c2ccn(COc3ccc(F)cc3)n2)CC1,-9.38
18,Cc1cc(-c2cnc(N(C)C)nc2C2CCCCN2C(=O)C2CC2)on1 (stereo not given),0.095
19,CCc1nnc(Nc2cc(C)nc(C3CCN(c4ncccn4)C3)n2)s1 (stereo not given),3.07
20,Fc1cccc(CN2CCC(c3noc(-c4cnccn4)n3)CC2)c1F,-1.37
21,NC(=O)CN1CCC(c2cccc(Oc3ccccc3)n2)CC1,-4.72
22,CN(C)c1ncccc1C(=O)N1CCc2c(ncn2C2CC2)C1,1.28

row,SMILES,cytotoxicity at 10 µM [%]
1,CCn1ccnc1CN1CCCN(C(=O)c2ccc(C#N)cc2)CC1,-6.96
2,Clc1ccc(C(CNCc2ccncc2)n2cccn2)cc1 (stereo not given),6.73
3,COc1cc(C#N)ccc1OCCN1CCC(n2ccnc2)CC1,2.75
4,Cc1ccccc1C(C)NC(=O)Cc1c(C)nc2cc(=O)[nH]n2c1C (stereo not given),10.8
5,O=C(c1c[nH]nn1)N1CCN(C(c2ccccc2)C(F)(F)F)CC1 (stereo not given),8.92
6,CCCOc1ccc(CCC(=O)Nc2nonc2C)cc1,-7.24
7,Cc1cccc(NC(=O)CCC(=O)NCC(=O)c2ccccc2F)c1,-6.56
8,Cc1nn(C)c(C)c1C1CCCN1C(=O)c1cc(C(N)=O)cs1 (stereo not given),-2.53
9,Cc1c(-c2ccncc2)n[nH]c1NC(=O)CCOC(C)C,6.58
10,Cc1nnc(CN(C)CC(=O)N2CCCC(C(F)(F)F)C2)n1C (stereo not given),4.49
11,COCc1nc(C)cc(Nc2ccc3c(c2)CC(=O)N3)n1,1.41
12,O=C(c1ccc(-n2cncn2)cc1)N1CCN(c2cnccn2)CC1,2.45
13,N#Cc1cn(CCCN2CCc3ccccc3C2)c(=O)[nH]c1=O,2.72
14,CCN1CCN(C(C)CNC(=O)Nc2nnc(C(C)C)s2)CC1 (stereo not given),1.06
15,CCN(CC(=O)Nc1cc(Cl)ccc1C)C(=O)c1ccncc1,-1.73
16,Cc1ccccc1-n1cnnc1SCCOCC1CCCO1 (stereo not given),-3.73
17,Cc1cc(C)c(CNC(=O)C(C)Oc2ccccc2F)c(=O)[nH]1 (stereo not given),6.99
18,O=C(Nc1ccc(N2CCCCC2)nc1)N1CCc2sccc2C1,-7.98
19,NCC1(c2cccc(C(F)(F)F)c2)CCCC1,-5.7
20,CC(C)(C)c1nnc(CNc2c(F)cccc2-n2cccn2)o1,-8.25
21,CCn1c(C)cc(C(=O)N2CCCC(n3ccnc3C)C2)c1C (stereo not given),-1.51
22,CNC(=O)c1cccc(CCNc2ncc(Br)cn2)c1,9.5

row,SMILES,cytotoxicity at 10 µM [%]
1,CCc1ccc(C(=O)N2CCCC2c2c(C)nn(C)c2OC)o1 (stereo not given),6.16
2,CCc1nc(CN(C)C(=O)NC(C)c2cccc(NC(C)=O)c2)cs1 (stereo not given),-4.85
3,COc1ccc(Nc2cc(C)nc(C)n2)cc1N1CCCC1=O,-2.19
4,CCN(C(=O)c1ccc(-c2ccccc2)nc1C)C1CC(=O)NC1=O (stereo not given),-4.18
5,Cc1cc(C(=O)NC2(C#N)CCSCC2)n(C)n1,22.1
6,CCOCc1ccccc1CNc1ccc2nncn2n1,0.84
7,Cn1cc(C(C)(O)CNC(=O)c2cc(Br)cn2C)cn1 (stereo not given),-51.1
8,COCC(=O)N1CCN(Cc2cc(F)cc(Br)c2)CC1,15.8
9,O=C(c1cccc2[nH]ccc12)N1CCC2(CCOC2)C1 (stereo not given),-151
10,CCc1n[nH]c(C2CN(Cc3ncc(CC)o3)CCO2)n1 (stereo not given),-9.79
11,NC(=O)c1ccc(C(=O)N(Cc2ccc(O)cc2)CC2CC2)cc1,8.19
12,CCC(CNS(C)(=O)=O)Oc1ccccc1F (stereo not given),-6
13,Cn1cc(NC(=O)c2cccc3cccnc23)ccc1=O,-4.83
14,c1cnn(CCNCc2ccc(N3CCCCC3)cc2)c1,-10.1
15,COCCC1(CNC(=O)NCC2CCCN(C)C2)CCC1 (stereo not given),-1.11
16,Cc1ccccc1CN(CC(=O)O)C(=O)COCC1CC1,-1.92
17,CS(=O)(=O)N1CCC(Nc2ccc(C#N)c(C(F)(F)F)c2)CC1,6.85
18,CN(CCn1cccn1)S(=O)(=O)c1cccc(Cl)c1C#N,3.45
19,CCS(=O)(=O)NCC(=O)Nc1cc(CC(C)(C)C)n[nH]1,5.01
20,Cc1n[nH]c(C2CN(CC(=O)NCc3ccco3)CCO2)n1 (stereo not given),23
21,COc1cccc(N2CC3(CCN(C(=O)NC(C)C)C3)CC2=O)c1 (stereo not given),3.52
22,COc1ccc2[nH]nc(CN3CCC(C(C)N4CCCC4)CC3)c2c1 (stereo not given),-4.13

row,SMILES,cytotoxicity at 10 µM [%]
1,Cc1nc(N2CCC(C(O)c3nccn3C)CC2)c2cccnc2n1 (stereo not given),1.46
2,Cc1nc[nH]c1C(=O)N1CCC2(CN(C)C(=O)O2)C1 (stereo not given),2.99
3,COCCn1ccnc1C1CCN(Cc2ccccc2C#N)CC1,-10.2
4,CC(C)n1ccnc1C1CCN(C(=O)c2ccccc2N(C)C)CC1,4.67
5,Cc1ccnn1CCN1CCCC2(CCC(=O)N(C3CCCC3)C2)C1 (stereo not given),5.93
6,Cc1ccc(CN2CC[C@@H](NC(=O)c3cccnc3)[C@H](O)C2)s1,-2.68
7,CNc1ncccc1C(=O)N1CCN(Cc2ccc(C)cc2)C(=O)C1C (stereo not given),5.67
8,CCCn1nc(C)c(CNC(=O)C2COc3ccc(OC)cc3C2)c1C (stereo not given),-7.79
9,C=Cc1cccc(CN2C[C@@H](CN(C)CC)[C@@H](CO)C2)c1,-6.63
10,CN(C)C(=O)N1CCN(CCCc2ccccc2)[C@H]2CS(=O)(=O)C[C@H]21,-5.18
11,CN1CCN(Cc2nnc(C3CCN(C4CCCCC4)CC3)n2C)CC1,3.18
12,CSCCc1n[nH]c2c1CN(S(=O)(=O)c1cn(C)c(C)n1)CC2,8.58
13,CCNC(=O)[C@@H]1C[C@@H](NC(=O)Cc2cc(C)no2)CN1Cc1ccsc1,5.62
14,CCNC(=O)c1ccc(N2CCCC(c3nccn3C(C)C)C2)nc1 (stereo not given),-8.39
15,CCN1CC(C(=O)N(C)Cc2ccon2)CC1=O (stereo not given),7.08
16,COc1cccc2c1OCC(C(=O)N1CCN(S(C)(=O)=O)CC1)C2 (stereo not given),-7.23
17,CC[C@@]1(O)CCN(C(=O)c2ccsc2)C[C@H]1O,-9.35
18,Cc1ccc(N(CCC#N)C(=O)CN2CCCC2c2ccsc2)cc1C (stereo not given),-11.2
19,Cc1ccc(C(=O)N(C)Cc2ccc3c(c2)OCCO3)c(=O)[nH]1,-9.24
20,CC(C)c1noc(CCCC(=O)N2CCN(S(C)(=O)=O)CC2)n1,-15.7
21,COc1c(C2CCCN2Cc2cccc(C(N)=O)c2)c(C)nn1C (stereo not given),-8.18
22,Cc1cnc(CN2CCCC2c2cnn(C)c2)cn1 (stereo not given),0.35

row,SMILES,cytotoxicity at 10 µM [%]
1,O=C(CN1CCC(c2ccnn2CCO)CC1)NC1CCCC1,-6.64
2,Cc1ccc(NC2CCN(C(=O)c3cc4c(s3)CCC4)CC2)nn1,-3.48
3,CCc1noc(C(C)N2CCN(S(=O)(=O)N3CCCC3)CC2)n1 (stereo not given),-0.252
4,Cc1cnn(CC(C)NCc2ccc(OCc3cscn3)cc2)c1 (stereo not given),-9.35
5,Cc1nc(C)n(C2CCCN(C(=O)c3sccc3C3CC3)C2)n1 (stereo not given),-9.68
6,CCN(Cc1ccc2c(c1)OCO2)C(=O)NC(C)Cn1cccn1 (stereo not given),-2.5
7,Cc1cc(C)n(C2CCCN(C(=O)CCNS(C)(=O)=O)C2)n1 (stereo not given),6.62
8,Cc1ccc(-c2ncc(C(=O)NCCNC(=O)C(C)C)s2)c(C)c1,-6.53
9,NC(=O)c1cc(NC(=O)NCCc2cc(F)cc(F)c2)ccc1F,-9.58
10,Cn1ccc(CN2CCC(CO)CC2)cc1=O,5.1
11,Cn1cnnc1C1CCCN(C(=O)NCc2ccc3c(c2)OCO3)C1 (stereo not given),-1.9
12,Cc1cc(CN(C)C(=O)C2CCS(=O)(=O)C2)no1 (stereo not given),0.746
13,CC(C)C(=O)N1CCc2c(CN(C)Cc3ccco3)cncc2C1,-5.69
14,O=C([C@H]1CC[C@@H]2[C@@H](CCN2Cc2ccc(F)cc2)O1)N1CCCO1,3.74
15,Cc1nc(-c2cc(C(=O)NCCN3CCOCC3)c3ccccn23)cs1,3.59
16,CN(C)C(=O)COC[C@]12COC[C@H]1CN(CC1CCC1)C2,-6.07
17,O=C(NCCc1ccncc1)[C@H]1CC[C@@H]2[C@@H](CCN2CC2CC2)O1,0.545
18,CC(C)NC(=O)N1CCc2onc(C(=O)Nc3cccnc3)c2C1,4.32
19,Fc1ccc(CN2CCC3(CCCN(c4nncs4)C3)C2)cc1 (stereo not given),-141
20,COCC(=O)N1C[C@@H]2CCCO[C@@H]2[C@H](N(C)Cc2ccco2)C1,-0.704
21,Cc1ccc(CNC2CCCc3c2cnn3C)s1 (stereo not given),-0.987
22,CN(C)C(=O)COC[C@H]1CC[C@@H]2[C@@H](CCN2Cc2ccco2)O1,-160
